In PubChem BioAssay:
Inconclusive results are not listed.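 The calls were made as follows, unless noted: active = RAM network inhibition above 8.4% in each of two replicates, 3 SD over the compound average; inconclusive = above 8.4% inhibition in only one replicate; inactive = 8.4% inhibition or less in each replicate.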

Tests used:
[1] = S. cerevisiae growth inhibition in permissive medium (OD615), pilot counter-assay for S. cerevisiae lifespan shortening project, permissive growth control (AID 705;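 active = growth inhibition above 25% in both replicates, a cutoff set 3 SD above the mean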); conditions: OD615, 24 h, at 10 µM, active compounds read high
Procedure, shortened: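 assay system = Saccharomyces cerevisiae strain carrying genetically modified DeaD replicative-lifespan system | technique = absorbance (optical density) at 615 nm | buffer or medium = permissive raffinose/galactose medium | timing = cells pre-grown 4 h, then 24 h compound exposure, 30 °C humidified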

[2] = S. cerevisiae growth inhibition in restrictive medium, OD615, pilot screen, restrictive growth control, yeast lifespan reduction project (AID 706;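 active = growth inhibition above a set limit, 3 SD over mean compound inhibition, in both replicates, cut at about 43% in these data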;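 also: modified DeaD lifespan yeast strain shifted to restrictive glucose medium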); conditions: OD615, 48 h, at 10 µM, active compounds read high
Procedure, shortened: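 System: modified S. cerevisiae. Buffer or medium: CSMM-D glucose medium. Incubation: 4 h pre-growth plus 48 h compound exposure, 30 °C. Detection: absorbance (optical density) measured at 615 nm.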

[3] = doxorubicin toxicity protection in MRP-1 cells – H69AR cells, CellTiter-Glo, duplicate, MRP-1 activator project, pilot screen (AID 807;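 active = viability increase at or above a cutoff of the median across tested compounds plus 3 SD, cut at about 8.5% in these data, passing the limit was not always enough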;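 also: compound pretreatment 18-22 h then 72 h combined with doxorubicin; 0% = doxorubicin alone and 100% = vehicle without doxorubicin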); conditions: H69AR viability with doxorubicin, CellTiter-Glo luminescence; at 10 µM; active compounds read high
[4] = viability of HCT116 without oncogenic beta-catenin – human colon tumor cells, pilot screen (AID 823;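 active = cell viability at or below a set limit in both duplicate runs, the limit being the all-compound median minus 4 SD, cut at about 23% in these data, passing the limit was not always enough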;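 also: 0% = wells killed by 20 µM Hyamine and 100% = untreated DMSO cell wells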); conditions: HCT116 beta-catenin knockout viability, CellTiter-Glo, 60 h; at 10 µM; active compounds read low
[5] = viability of PTEN-null HCT116 cells – cell-based, HCT116 clonal line, CellTiter-Glo, pilot screen (AID 824;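 active = viability at or below 27.92% in each of two runs, the all-compound median minus 4 SD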;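 also: 0% = 20 µM Hyamine control and 100% = vehicle cell control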); conditions: HCT116 PTEN-deleted viability, 60 h, at 10 µM, active compounds read low
[6] = RAM pathway blockade in budding yeast – dse1pr::URA3 reporter, 5-FOA selection, pilot screen (AID 869;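 active = inhibition over a set limit, the all-compound mean plus 3 SD, in both replicate runs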;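 also: 0% = DMSO wells with no growth and 100% = 10 µM 1-NA-PP1 with full growth; RAM network block rescues cells from 5-FOA so hits raise OD615 growth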); conditions: S. cerevisiae dse1pr::URA3 5-FOA growth, OD615, 2 d; at 10 µM; active compounds read high; strain carries analog-sensitive mutant Cbk1 kinase
[7] = RAM signaling pathway blockade in yeast – S. cerevisiae, Pdr1DBD-CYC8 efflux-inhibited sensitized strain, primary screen (AID 1298);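 also: 0% = DMSO untreated cells without growth and 100% = 10 µM 1-NA-PP1 full growth; higher means more yeast growth rescued from 5-FOA killing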; conditions: S. cerevisiae cbk1-as DSE1-URA3 strain, 5-FOA growth OD615, 2 d; at 50 µM; active compounds read high

COCCOC(=O)C1=C(C)NC2=C(C(=O)CCC2)C1c1ccc(N(C)C)cc1 (stereo unspecified)
inactive: growth inhibition [1] -4.38% | growth inhibition [2] -19.9% | viability increase [3] -1.53% | viability [4] 98.6% | viability [5] 93.4% | inhibition [6] 0.975% | RAM network inhibition [7] 4.47%

O=C(NCCc1ccc(Cl)cc1)C1CC(=O)N(C2CCCCC2)C1 (stereo unspecified)
inactive: growth inhibition [1] -4.04% | growth inhibition [2] -5.98% | viability increase [3] -0.99% | viability [4] 94.6% | viability [5] 101% | inhibition [6] 1.06% | RAM network inhibition [7] 0.58%

CC1=C(C(=O)OCc2ccccc2)C(c2ccco2)C2=C(CC(C)(C)CC2=O)N1 (stereo unspecified)
inactive: growth inhibition [1] -13.1% | growth inhibition [2] -7.33% | viability increase [3] -6.3% | viability [4] 71.9% | viability [5] 67.5% | inhibition [6] 2.4% | RAM network inhibition [7] 1.23%

CC(=O)c1c(N2CCN(c3ccccc3)CC2)nc(=S)n(-c2ccccc2)c1C
inactive: growth inhibition [1] 3.6% | growth inhibition [2] 15.2% | viability increase [3] -3.16% | viability [4] 92.9% | viability [5] 99.9% | inhibition [6] 0.91% | RAM network inhibition [7] 6.47%

O=C(CN1CCOc2ccccc21)NC1CCCCCCC1
inactive: growth inhibition [1] -14.2% | growth inhibition [2] 21.8% | viability increase [3] -5.54% | viability [4] 75.5% | viability [5] 78.2% | inhibition [6] 1.38% | RAM network inhibition [7] 0.83%

Cc1cc(C)n(C(CC(=O)N2CCc3ccccc3C2)C(=O)O)n1 (stereo unspecified)
inactive: growth inhibition [1] -3.07% | growth inhibition [2] -0.04% | viability increase [3] 0.01% | viability [4] 102% | viability [5] 95.5% | inhibition [6] 0% | RAM network inhibition [7] 5.81%

Cn1c(NCc2ccccc2Cl)nc2ccccc21
inactive: growth inhibition [1] -5.4% | growth inhibition [2] -11.6% | viability increase [3] 0.98% | viability [4] 97.5% | viability [5] 92.8% | inhibition [6] 0.3% | RAM network inhibition [7] 1.78%

Cc1ccc(/C(O)=C2/C(=O)C(=O)N(CCN3CCOCC3)C2c2cccnc2)cc1 (stereo unspecified)
inactive: growth inhibition [1] 6.32% | growth inhibition [2] 4.34% | viability increase [3] 0.49% | viability [4] 93.5% | viability [5] 102% | inhibition [6] -0.11% | RAM network inhibition [7] 0.7%

O=C(O)C1CC=CCC1C(=O)Nc1cccc(Cl)c1Cl (stereo unspecified)
inactive: growth inhibition [1] -8.95% | growth inhibition [2] -11.1% | viability increase [3] -1.82% | viability [4] 99.6% | viability [5] 101% | inhibition [6] 3.07% | RAM network inhibition [7] 0.21%

CN(c1ccc(C(=O)O)cc1)S(=O)(=O)c1ccccc1
inactive: growth inhibition [1] 0.21% | growth inhibition [2] 5.12% | viability increase [3] -1.24% | viability [4] 99.5% | viability [5] 92.5% | inhibition [6] 1.14% | RAM network inhibition [7] 1.5%

Cc1cc(Nc2ccc(F)cc2F)n2ncnc2n1
inactive: growth inhibition [1] -1.61% | growth inhibition [2] 6.47% | viability increase [3] -1.6% | viability [4] 96.5% | viability [5] 97.8% | inhibition [6] 1.35% | RAM network inhibition [7] 1.04%

COc1ccc(-n2c(SCC(=O)Nc3ccccc3)nc3c(c2=O)SCC3)cc1
inactive: growth inhibition [1] -1.34% | growth inhibition [2] 0.23% | viability increase [3] 3.8% | viability [4] 101% | viability [5] 96% | inhibition [6] 0.755% | RAM network inhibition [7] 9.27%

CCC(=O)Nc1c(C)cc(C)cc1Cl
inactive: growth inhibition [1] -12.5% | growth inhibition [2] -10.9% | viability increase [3] -0.97% | viability [4] 92.7% | viability [5] 96.4% | inhibition [6] 1.44% | RAM network inhibition [7] 0.83%

CCOc1ccc2nc(N3CCC(C(=O)N4CCN(C(=O)c5ccco5)CC4)CC3)sc2c1
inactive: growth inhibition [1] -10.8% | growth inhibition [2] -9.39% | viability increase [3] -4.93% | viability [4] 69.7% | viability [5] 77.7% | inhibition [6] 0.305% | RAM network inhibition [7] 3.91%

CCOc1ccc(NC2CCN(C(C)=O)CC2)cc1
inactive: growth inhibition [1] -12.8% | growth inhibition [2] -7.46% | viability increase [3] 0.27% | viability [4] 95.2% | viability [5] 97% | inhibition [6] 0.625% | RAM network inhibition [7] 6.44%

CCN1CCN(CC(=O)Nc2ccc3c(c2)OCO3)C(=O)C1=O
inactive: growth inhibition [1] -18.6% | growth inhibition [2] -4.2% | viability increase [3] -0.45% | viability [4] 101% | viability [5] 100% | inhibition [6] 0.7% | RAM network inhibition [7] 6.72%

COc1cc2c(C(=O)NCc3ccccn3)cn(CC(C)C)c(=O)c2cc1OC
inactive: growth inhibition [1] -6.14% | growth inhibition [2] -28.3% | viability increase [3] -3.77% | viability [4] 104% | viability [5] 92.4% | inhibition [6] 1.55% | RAM network inhibition [7] 1.16%

Cc1nn(-c2ccc(Cl)cc2)c2sc(C(=O)N3CCN(C(=O)c4ccco4)CC3)cc12
inactive: growth inhibition [1] -4.13% | growth inhibition [2] -10.7% | viability increase [3] -5.55% | viability [4] 89.3% | viability [5] 82.5% | inhibition [6] 2% | RAM network inhibition [7] 2.13%
